According to ChEMBL document CHEMBL3352720, “Novel alkylphospholipid-DTC hybrids as promising agents against endocrine related cancers acting via modulation of Akt-pathway” (Eur J Med Chem, 2014):

Assays:
HEK293 = experiment: Antiproliferative activity against HEK293 cells assessed as inhibition of cell proliferation incubated for 18 hrs followed by MTT addition for 4 hrs by MTT assay; assay type: cell-based; details: Homo sapiens
In short: (§1)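 MTT assay. Cells were grown in DMEM with 10% FBS at 37 °C, 5% CO2, 90% relative humidity. 1 × 10⁴ cells per well were seeded and held 24 h, then exposed to compounds diluted in culture medium for 18 h. MTT (5 mg/mL stock) was added for a further 4 h.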

MCF7 [1] = experiment: Antiproliferative activity against human MCF7 cells assessed as inhibition of cell proliferation incubated for 18 hrs followed by MTT addition for 4 hrs by MTT assay; assay type: functional, cell-based; in short: as §1
MDA-MB-231 = experiment: Antiproliferative activity against human MDA-MB-231 cells assessed as inhibition of cell proliferation incubated for 18 hrs followed by MTT addition for 4 hrs by MTT assay; assay type: functional, cell-based; in short: as §1
[2] = Antiproliferative activity against human DU145 cells assessed as inhibition of cell proliferation incubated for 18 hrs followed by MTT addition for 4 hrs by MTT assay; assay type: functional, cell-based; details: DU-145; in short: as §1
[3] = Antiproliferative activity against human PC3 cells assessed as inhibition of cell proliferation incubated for 18 hrs followed by MTT addition for 4 hrs by MTT assay; assay type: functional, cell-based; details: PC-3; in short: as §1
MCF7 [4] = experiment: Induction of apoptosis in human MCF7 cells assessed as viable cells level incubated for 24 hrs by annexin-V and propidium iodide staining based flow cytometry (reference value: 89.58%); assay type: functional
MCF7 [5] = experiment: Induction of apoptosis in human MCF7 cells assessed as early apoptotic cells level incubated for 24 hrs by annexin-V and propidium iodide staining based flow cytometry (reference value: 6.42%); assay type: functional
MCF7 [6] = experiment: Induction of cell cycle arrest in human MCF7 cells assessed as accumulation at G2/M phase incubated for 24 hrs by propidium iodide staining based FACS assay (reference value: 1.47%); assay type: functional
MCF7 [7] = experiment: Induction of cell cycle arrest in human MCF7 cells assessed as accumulation at sub-diploid phase incubated for 24 hrs by propidium iodide staining based FACS assay (reference value: 7.26%); assay type: functional
MCF7 [8] = experiment: Induction of cell cycle arrest in human MCF7 cells assessed as accumulation at G0/G1 phase incubated for 24 hrs by propidium iodide staining based FACS assay (reference value: 53.32%); assay type: functional
MCF7 [9] = experiment: Induction of mitochondrial membrane potential loss in human MCF7 cells assessed as increase in JC1 dye monomer green fluorescence incubated for 24 hrs by JC1 dye based flow cytometry (reference value: 1.78%); assay type: functional
MCF7 [10] = experiment: Induction of apoptosis in human MCF7 cells assessed as necrotic cells level incubated for 24 hrs by annexin-V and propidium iodide staining based flow cytometry (reference value: 2.15%); assay type: functional
MCF7 [11] = experiment: Induction of cell cycle arrest in human MCF7 cells assessed as accumulation at S phase incubated for 24 hrs by propidium iodide staining based FACS assay (reference value: 45.21%); assay type: functional
MCF7 [12] = experiment: Induction of apoptosis in human MCF7 cells assessed as late apoptotic cells level incubated for 24 hrs by annexin-V and propidium iodide staining based flow cytometry (reference value: 1.85%); assay type: functional

| IC50 (MCF7 [1]) | IC50 (MDA-MB-231) | SMILES | IC50 (HEK293) | IC50 [2] | IC50 [3] | Activity (MCF7 [4]) | Activity (MCF7 [5]) | Activity (MCF7 [6]) | Activity (MCF7 [7]) | Activity (MCF7 [8]) | Activity (MCF7 [9]) | Activity (MCF7 [10]) | Activity (MCF7 [11]) | Activity (MCF7 [12]) |
| --- | --- | --- | --- | --- | --- | --- | --- | --- | --- | --- | --- | --- | --- | --- |
| 78 µM | 27 µM | CCCCCCCCOP(=O)(O)OCCSC(=S)N1CCCCCC1 | > 100 µM | 59.1 µM | 56.8 µM | – | – | – | – | – | – | – | – | – |
| 99.6 µM | 29 µM | CCCCCCCCCCOP(=O)(O)OCCSC(=S)N1CCN(C)CC1 | > 100 µM | 82.3 µM | 80 µM | – | – | – | – | – | – | – | – | – |
| > 100 µM | > 100 µM | CCCCCCCCCCCCCCCCOP(=O)(O)OCCSC(=S)N1CCN(C)CC1 | > 100 µM | 49.3 µM | 95.2 µM | – | – | – | – | – | – | – | – | – |
| > 100 µM | > 100 µM | CCCCCCCCCCCCCCCCOP(=O)(O)OCCSC(=S)N1CCCCCC1 | > 100 µM | 17.6 µM | 32.1 µM | – | – | – | – | – | – | – | – | – |
| 26 µM | 11.9 µM | CCCCCCCCOP(=O)(O)OCCSC(=S)N1CCCCC1 | 69 µM | > 100 µM | > 100 µM | – | – | – | – | – | – | – | – | – |
| 72 µM | 69 µM | CCCCCCCCCCCCCCCCOP(=O)(O)OCCSC(=S)N1CCCC1 | > 100 µM | 28.9 µM | 65.7 µM | – | – | – | – | – | – | – | – | – |
| 43.3 µM | 11.4 µM | CCCCCCCCCCOP(=O)(O)OCCSC(=S)N1CCCCCC1 | 70 µM | 23.9 µM | 32.9 µM | – | – | – | – | – | – | – | – | – |
| 34.7 µM | 2.08 µM | CCCCCCCCCCCCCCCCOP(=O)([O-])OCC[N+](C)(C)C [MILTEFOSINE] | – | 25.8 µM | 19.9 µM | 43.6% | 44.84% | 2.14% | 3.48% | 64.8% | 50.05% | 2.15% | 33.07% | 9.43% |
| 59 µM | 62 µM | CCCOP(=O)(O)OCCSC(=S)N1CCN(C)CC1 | 39.6 µM | > 100 µM | > 100 µM | – | – | – | – | – | – | – | – | – |
| 46 µM | 58.5 µM | CCCCCCCCOP(=O)(O)OCCSC(=S)N1CCN(C)CC1 | 86 µM | > 100 µM | > 100 µM | – | – | – | – | – | – | – | – | – |
| 74 µM | 38 µM | CCCOP(=O)(O)OCCSC(=S)N1CCCCCC1 | 54 µM | 86.1 µM | > 100 µM | – | – | – | – | – | – | – | – | – |
| 62 µM | 85 µM | CCCCCCOP(=O)(O)OCCSC(=S)N1CCCCC1 | > 100 µM | > 100 µM | > 100 µM | – | – | – | – | – | – | – | – | – |
| 70 µM | 67 µM | CCCCCCCCCCOP(=O)(O)OCCSC(=S)N1CCCC1 | > 100 µM | 46.1 µM | 56.1 µM | – | – | – | – | – | – | – | – | – |
| 53 µM | 69 µM | CCCCCCCCOP(=O)(O)OCCSC(=S)N1CCCC1 | 28.3 µM | 47.1 µM | > 100 µM | – | – | – | – | – | – | – | – | – |
| 100 µM | 54 µM | CCCCCCOP(=O)(O)OCCSC(=S)N1CCCC1 | > 100 µM | > 100 µM | > 100 µM | – | – | – | – | – | – | – | – | – |
| 55 µM | 17.2 µM | CCCCCCOP(=O)(O)OCCSC(=S)N1CCCCCC1 | 70.5 µM | 77.4 µM | > 100 µM | – | – | – | – | – | – | – | – | – |
| 73 µM | 67 µM | CCCOP(=O)(O)OCCSC(=S)N1CCCC1 | > 100 µM | > 100 µM | > 100 µM | – | – | – | – | – | – | – | – | – |
| 58 µM | 73 µM | CCCCCCOP(=O)(O)OCCSC(=S)N1CCN(C)CC1 | > 100 µM | > 100 µM | > 100 µM | – | – | – | – | – | – | – | – | – |
| > 100 µM | 68 µM | CCCOP(=O)(O)OCCSC(=S)N1CCCCC1 | > 100 µM | > 100 µM | > 100 µM | – | – | – | – | – | – | – | – | – |
